KLK7 zymogen act: activates the human kallikrein-7 zymogen | 370,000 compounds, 0.9% hits | activation, % at 7 µM | AID 652039 | P49862 | purified proKLK7, EDANS-DABCYL substrate fluorescence; 100% is mature enzyme control, 0% vehicle;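 active means activation above the mean of all tested compounds plus 3 SD, computed per campaign excluding outliers beyond control limits, cut at about 13% in these data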
DDE Tn7 FP inh: DD(E)-Tn7 binding inhibition, primary FP screen | FP displacement of FITC-Tn7 peptide from fibrin DD(E); 0% = median of compound wells per plate | inhibition, % at 8.3 µM | 370,000 compounds, 0.13% hits | AID 720508;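 active means inhibition above the mean of compounds falling within the control limits plus 3 SD of them, cut at about 14% in these data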;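 further: 0% = plate median of compound wells and 100% = 10 µM Aha-Tn7 peptide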
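System: human fibrin DD(E); quantity: Fibrin-DD(E) at 2 µM final; also added: fluorescent Tn7 probe at 0.1 µM; compound dosing: single nominal test concentration of 8.3 µM per compound; schedule: 10 min preincubation, 3 h with tracer, room temperature; detection: fluorescence polarization of the labelled Tn7 tracer; repeats: one replicate per compound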
NRP1-CendR mod: modulators of CendR peptide binding to human neuropilin-1; O14786; inhibition, % at 25 µM; 360,000 compounds, 0.85% hits; AID 602438; FAM-RPARPAR peptide binding to NRP-1, fluorescence polarization;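 active means inhibition or corrected inhibition above about 18%, plus a signal ratio from 0.5 to 1.5, limit read from the data, passing the limit was not always enough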
Target sequence (O14786 whole entry, looked up): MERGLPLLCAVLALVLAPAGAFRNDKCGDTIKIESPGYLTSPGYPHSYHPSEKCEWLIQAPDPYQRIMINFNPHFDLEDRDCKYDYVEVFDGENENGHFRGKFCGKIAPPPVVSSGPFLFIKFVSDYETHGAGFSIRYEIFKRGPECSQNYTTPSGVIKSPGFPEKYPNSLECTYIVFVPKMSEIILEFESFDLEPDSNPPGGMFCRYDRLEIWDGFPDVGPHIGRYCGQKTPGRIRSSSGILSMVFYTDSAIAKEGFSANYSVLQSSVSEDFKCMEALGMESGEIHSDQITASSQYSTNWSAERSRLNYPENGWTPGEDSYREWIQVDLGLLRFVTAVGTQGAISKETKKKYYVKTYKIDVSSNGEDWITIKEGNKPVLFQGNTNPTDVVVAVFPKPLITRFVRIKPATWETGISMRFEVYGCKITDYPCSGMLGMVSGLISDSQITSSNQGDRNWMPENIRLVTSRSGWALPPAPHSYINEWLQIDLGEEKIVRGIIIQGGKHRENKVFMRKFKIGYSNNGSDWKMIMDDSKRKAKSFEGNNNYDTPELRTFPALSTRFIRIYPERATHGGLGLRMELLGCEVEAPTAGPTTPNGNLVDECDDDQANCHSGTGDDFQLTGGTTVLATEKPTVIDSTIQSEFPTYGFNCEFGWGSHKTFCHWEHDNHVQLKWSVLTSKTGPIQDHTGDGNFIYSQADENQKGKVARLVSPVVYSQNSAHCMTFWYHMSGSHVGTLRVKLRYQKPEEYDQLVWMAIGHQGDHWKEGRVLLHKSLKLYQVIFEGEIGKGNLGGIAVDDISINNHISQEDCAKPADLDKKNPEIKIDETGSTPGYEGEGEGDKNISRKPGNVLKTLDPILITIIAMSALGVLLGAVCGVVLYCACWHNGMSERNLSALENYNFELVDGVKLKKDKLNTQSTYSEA
PLC-gamma1 inh: PLC-gamma1 (human) inhibition, primary screen. P19174. purified PLC-gamma1, fluorogenic substrate, fluorescence. inhibition, % at 12.2 µM. 370,000 compounds, 0.84% hits
PLCb3 inh: inhibitors of human phospholipase C beta3; 370,000 compounds, 0.18% hits; AID 720704; Q01970; inhibition, % at 12.2 µM; Purified PLC-beta3, fluorogenic substrate, fluorescence; in the data active means inhibition above about 11%;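 further: 0% = median of compound wells on plate and 100% = full blocker control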
Tn6 DDE FP: inhibitors of Tn6 peptide binding to human fibrin DD(E); P02675; Fibrin DD(E) TRITC-Tn6 fluorescence polarization displacement; inhibition, % at 8.3 µM; 370,000 compounds, 0.21% hits; AID 720509;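 active means inhibition above a per-campaign cutoff: mean of compounds within control limits plus 3 SD, cut at about 15% in these data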;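 further: 0% = median of all compound wells on the plate and 100% = blocking peptide control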
PLCg1 ctr: counter-screen for PLC-beta3 inhibitors: inhibitors of human PLC-gamma1 | inhibition, % at 12.3 µM | shares compounds with PLC-gamma1 inh | purified PLC-gamma1, fluorogenic substrate, fluorescence | 3,300 compounds, 3.1% hits | AID 743258
PLCbeta3 conf: confirmation of human PLC-beta3 inhibitors | purified PLC-beta3, fluorogenic substrate fluorescence | inhibition, % at 12.3 µM | 3,300 compounds, 1% hits | shares compounds with PLC-gamma1 inh; in the data active means inhibition above about 11%
The depositor's hits bear a star; i = inactive; · = no result shown; ! = not confirmed by another sample. Rows were chosen to be rich in hits. Some 3% of all compounds tested hit in one or more screens of this group. Unless noted, no stated cut-off is given here; in the data, active means inhibition above about 9.5%; inactive means the rest.

SMILES | KLK7 zymogen act | DDE Tn7 FP inh | NRP1-CendR mod | PLC-gamma1 inh | PLCb3 inh | Tn6 DDE FP | PLCg1 ctr | PLCbeta3 conf
CCCNC(=O)NC(C(=O)OC)C12CC3CC(CC(C3)C1)C2 (configuration not stated) | -1 | -1 | 8 | 11* | 6 | 6 | 0 | 0
O=C(Cc1c[nH]c2ccccc12)Nc1ccc(Nc2ccncc2)cc1 | 0 | 2 | · | -3 | -2 | -5 | · | ·
COc1ccccc1NC(=O)CN1CCN(CC(=O)Nc2ccc(Cl)c(C(F)(F)F)c2)CC1 | 0 | -6 | 4 | 1 | 5 | 0 | · | ·
Cc1ccccc1CN1CCCCC(NC(=O)Nc2cccc(F)c2)C1=O (configuration not stated) | 0 | 8 | · | 6 | 3 | 3 | · | ·
CCC(=O)N1CCCC1(C)C(=O)Nc1ccc2scnc2c1 (configuration not stated) | 0 | 0 | 4 | 12* | 8 | 1 | -2 | -14
COc1ccc(Cn2cc(CN3[C@H](Cc4ccccc4)COc4cc(Br)ccc4S3(=O)=O)nn2)cc1 | 1 | -2 | · | 3 | 2 | -2 | · | ·
COC(=O)C[C@H]1c2cc(F)ccc2S(=O)(=O)N1Cc1ccccc1OC | 0 | 3 | -3 | 0 | 0 | 8 | · | ·
O=C(CSc1nc2ccccc2[nH]1)NCc1ccccc1 | 0 | -9 | 0 | 14* | -2 | 11 | 4 | 5
CC(C)N1CCCCC(NC(=O)c2c(F)cccc2F)C1=O (configuration not stated) | 1 | 2 | · | 2 | 4 | 5 | · | ·
Cc1ccc(-c2ccc(/C=N/NC(=S)Nc3ccccc3)o2)cc1[N+](=O)[O-] | -1 | -4 | -5 | 9.7* | -1 | -7 | -13 | -14
O=C(NOC(=O)c1cc(Br)ccc1Cl)c1cccs1 | 0 | -1 | -8 | 2 | 4 | 3 | · | ·
CC(=O)NC(Cc1ccc2c(c1)OCO2)C(=O)N1CCCN(C(C)=O)CC1 (configuration not stated) | 0 | 3 | · | 5 | 0 | -1 | · | ·
CC(c1ccccc1)N1C(=O)c2cccnc2C1=O (configuration not stated) | 0 | 0 | 11 | 0 | 4 | -12 | · | ·
CCCCOCCCNC(=O)c1ccc(OCC)cc1 | 0 | -5 | 5 | 10* | 2 | 1 | -4 | -2
COc1ccc(CSc2nc3ccccc3[nH]2)cc1 | 0 | -2 | 0 | 2 | 3 | -6 | · | ·
CCOC(=O)CC1C(=O)NCCN1C(=O)c1ccc(Cl)cc1Cl (configuration not stated) | 0 | 4 | 7 | 17* | 2 | -2 | -2 | 1
COc1ccc(NC(=O)NC2(C)CCS(=O)(=O)C2)cc1 (configuration not stated) | 0 | -2 | 9 | 12* | -4 | 4 | -3 | 0
Cc1ccc(/C(O)=C2/C(=O)C(=O)N(c3ccccn3)C2c2ccc(F)cc2)cc1 (configuration not stated) | 2 | -10 | 8 | -3 | -8 | -1 | · | ·
CC1CCCCC1NC(=S)NC(=O)c1ccccc1Cl (configuration not stated) | 0 | -2 | 7 | 11* | -3 | 12 | -4 | -4
Cc1ccc(NS(=O)(=O)c2ccc(OCC(=O)NCc3ccncc3)cc2)cc1 | 0 | 0 | -5 | 3 | 11* | -1 | -7 | -1
COC(=O)[C@]12C[C@H](CC(=O)N3CCOCC3)C(=O)N(Cc3cccc4ccccc34)C1=C[C@H](C(C)C)O[C@@H]2C1CC1 | 1 | 3 | · | 1 | 1 | -5 | · | ·
CC(c1cc(F)ccc1O)c1c[nH]c2ccccc12 (configuration not stated) | 0 | -1 | · | 1 | -3 | 4 | · | ·
NS(=O)(=O)c1ccc(NC(=O)CSc2nc3ccccc3c(=O)n2Cc2ccncc2)cc1 | 1 | -6 | 5 | 3 | 4 | 7 | · | ·
CCC1CCCCN1CCCNC(=O)c1cn(C)c2ccc(S(=O)(=O)N(C)C3CCCCC3)cc2c1=O (configuration not stated) | -1 | 2 | -1 | 12* | -9 | 1 | -6 | 1
O=C1C(=O)c2cccnc2-c2ncccc21 | 1 | -5 | 27* | 53* | 9 | 5 | 51* | 8
SMILES | KLK7 zymogen act | DDE Tn7 FP inh | NRP1-CendR mod | PLC-gamma1 inh | PLCb3 inh | Tn6 DDE FP | PLCg1 ctr | PLCbeta3 conf
CCN(CC)S(=O)(=O)c1ccc2c(c1)c(=O)c(C(=O)NCc1cccs1)cn2C | 0 | 0 | 2 | 9.6* | 4 | 5 | -4 | -5
CC(C)(C)/C(COc1ccccc1[N+](=O)[O-])=N/O | 0 | 1 | 12 | 1 | 3 | 4 | · | ·
CC(C)(C)c1ccc(CNc2nc(-c3ccccn3)nnc2-c2ccccc2)cc1 | · | -5 | · | 18* | 5 | -18 | 14* | 15*
CC(C)(C)c1cc(=O)n(-c2ccccc2)[nH]1 | 0 | -2 | 4 | 28* | 9 | 9 | 7 | 2
Cc1ccc(CNC(=O)CN(c2cccc([N+](=O)[O-])c2)S(C)(=O)=O)cc1 | 0 | -1 | -6 | 11* | 3 | -4 | -2 | -3
NC(=O)C1CCCN(C(=S)NCc2ccc3c(c2)OCO3)C1 (configuration not stated) | -1 | -1 | -1 | -3 | 0 | 9 | · | ·
Cc1nn(C(C)C(=O)N2CCOCC2)c(C)c1[N+](=O)[O-] (configuration not stated) | 0 | -7 | -4 | 11* | 3 | 2 | -4 | -10
CCOC(=O)CC[C@@]1(C(=O)OCC)C[C@@H](CC(=O)N2CCOCC2)C(=O)N2CCCC=C21 | 0 | -8 | · | 0 | 1 | -3 | · | ·
O=C(COC(=O)c1ccccc1C(=O)OCC(=O)NCCc1c[nH]c2ccccc12)NCCc1c[nH]c2ccccc12 | 0 | -3 | 6 | 9.9* | 5 | 0 | 9.6* | 3
Cc1ccc(CN2CCCCC(NC(=O)C(C)(C)C)C2=O)cc1 (configuration not stated) | 0 | -1 | · | 0 | -1 | 1 | · | ·
CC(C)[C@@H]1CC[C@@H](C)C[C@H]1OC(=O)C[n+]1cc(-c2ccc(Cl)cc2)n2c1CCCCC2 | 0 | -3 | 10 | 12* | -3 | 9 | 1 | -2

Compound activity from PubChem BioAssay.
